From ChEMBL document CHEMBL3352477 (ACS Med Chem Lett, 2015)

Key:
[1] = biological target: Serine/threonine-protein kinase/endoribonuclease IRE1 (Homo sapiens, UniProt O75460); test: Inhibition of human IRE1alpha using 5'[6FAM]-GAGUCCGCAGCACUC-[BHQ1]3' substrate by biochemical fluorescence quenching assay
How it was run: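 RNase activity of autophosphorylated IRE1α, read as cleavage of an XBP1 stem-loop RNA substrate. This format picks up inhibitors acting at either the kinase or the RNase domain.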

HT-1080 = test: Inhibition of human XBP1 splicing in human HT1080-CMV-XBP1-Luciferase cells assessed as luciferase signal by Promega Bright-Glo luciferase assay; assay type: functional
How it was run: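 HT1080 cells carried an XBP1–luciferase fusion that is in frame and expressed only from the spliced XBP1 transcript. Thapsigargin induced the UPR and activated IRE1α to drive splicing. The luciferase signal was quantified as the measure of cellular XBP1 splicing.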

[2] = biological target: Mitogen-activated protein kinase 10 (Homo sapiens, UniProt P53779); test: Inhibition of human wild type JNK3 using biotinylated ATF2 substrate assessed as phosphorylation at thr53 on ATF2 by fluorescent plate reader
Mitogen-activated protein kinase 10, sequence (P53779 whole entry): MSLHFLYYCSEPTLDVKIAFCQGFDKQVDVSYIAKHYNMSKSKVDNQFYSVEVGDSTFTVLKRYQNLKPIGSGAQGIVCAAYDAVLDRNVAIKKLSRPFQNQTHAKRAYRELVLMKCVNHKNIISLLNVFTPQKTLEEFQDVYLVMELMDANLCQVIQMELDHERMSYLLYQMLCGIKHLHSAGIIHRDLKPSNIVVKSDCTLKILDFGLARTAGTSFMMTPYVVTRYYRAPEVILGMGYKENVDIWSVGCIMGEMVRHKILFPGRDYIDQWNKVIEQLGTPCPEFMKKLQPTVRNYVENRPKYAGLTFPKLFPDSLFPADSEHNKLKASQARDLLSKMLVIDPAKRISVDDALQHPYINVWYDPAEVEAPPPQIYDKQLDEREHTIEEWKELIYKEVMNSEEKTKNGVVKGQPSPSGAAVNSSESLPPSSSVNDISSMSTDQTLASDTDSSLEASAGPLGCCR

[3] = Inhibition of aurora (unknown origin) assessed as phosphorylation of histone H3; parameters: species or system Homo sapiens

Serine/threonine-protein kinase/endoribonuclease IRE1, sequence (O75460 whole entry, the tested form may be a part): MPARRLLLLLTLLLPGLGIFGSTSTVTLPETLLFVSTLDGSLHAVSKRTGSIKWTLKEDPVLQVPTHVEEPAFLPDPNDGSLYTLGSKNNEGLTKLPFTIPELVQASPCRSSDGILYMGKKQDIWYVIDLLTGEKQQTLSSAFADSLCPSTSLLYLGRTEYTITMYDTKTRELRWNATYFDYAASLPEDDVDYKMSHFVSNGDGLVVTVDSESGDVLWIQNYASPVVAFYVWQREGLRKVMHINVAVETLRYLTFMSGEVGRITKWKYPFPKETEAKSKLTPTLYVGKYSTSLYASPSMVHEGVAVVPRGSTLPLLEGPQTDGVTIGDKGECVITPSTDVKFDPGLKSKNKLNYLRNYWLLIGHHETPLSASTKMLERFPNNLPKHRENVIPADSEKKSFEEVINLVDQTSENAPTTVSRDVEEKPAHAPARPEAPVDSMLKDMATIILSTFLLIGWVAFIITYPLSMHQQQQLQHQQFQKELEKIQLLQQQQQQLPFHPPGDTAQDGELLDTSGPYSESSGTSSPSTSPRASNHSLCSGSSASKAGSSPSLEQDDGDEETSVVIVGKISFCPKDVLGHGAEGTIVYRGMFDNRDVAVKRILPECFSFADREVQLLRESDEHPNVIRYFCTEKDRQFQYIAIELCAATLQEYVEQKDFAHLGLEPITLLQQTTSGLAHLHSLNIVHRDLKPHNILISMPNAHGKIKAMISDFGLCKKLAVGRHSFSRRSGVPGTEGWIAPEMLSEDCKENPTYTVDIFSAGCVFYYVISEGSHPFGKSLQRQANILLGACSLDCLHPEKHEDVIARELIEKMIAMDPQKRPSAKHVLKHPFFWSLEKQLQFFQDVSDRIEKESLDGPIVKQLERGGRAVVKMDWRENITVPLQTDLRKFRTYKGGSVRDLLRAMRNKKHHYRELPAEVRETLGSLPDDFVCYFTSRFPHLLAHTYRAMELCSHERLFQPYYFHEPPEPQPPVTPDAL

| Structure (SMILES) | IC50 [1] | IC50 (HT-1080) | IC50 [2] | IC50 [3] |
| --- | --- | --- | --- | --- |
| N[C@H]1CC[C@H](Nc2nccc(-c3cccnc3Oc3ccc(Nc4nc5ccccc5[nH]4)c4ccccc34)n2)CC1 | 11 nM | 33 nM | 1.9 nM | – |
| CC(C)CCNc1nccc(-c2cccnc2Oc2ccc(Nc3nc4ccccc4[nH]3)c3ccccc23)n1 | > 99000 nM | 15000 nM | 32 nM | – |
| N[C@H]1CC[C@@H](Nc2nccc(-c3cccnc3Oc3ccc(Nc4nc5ccccc5[nH]4)c4ccccc34)n2)CC1 | 43 nM | 340 nM | 7.5 nM | – |
| N[C@H]1CC[C@H](Nc2nccc(-c3cccnc3Oc3ccc(NS(=O)(=O)c4ccccc4Cl)c4ccccc34)n2)CC1 | 31 nM | 580 nM | 400 nM | – |
| Cc1cc(NS(=O)(=O)c2ccccc2)c2ccccc2c1Oc1ncccc1-c1ccnc(N[C@H]2CC[C@H](N)CC2)n1 | 45 nM | 590 nM | 2200 nM | – |
| OCCNc1nccc(-c2cccnc2Oc2ccc(Nc3nc4ccccc4[nH]3)c3ccccc23)n1 | 170 nM | 870 nM | 12 nM | – |
| COc1ccccc1S(=O)(=O)Nc1cc(C)c(Oc2ncccc2-c2ccnc(N[C@H]3CC[C@H](N)CC3)n2)c2ccccc12 | 54 nM | 440 nM | 1200 nM | – |
| CN1CCCC(Nc2nccc(-c3cccnc3Oc3ccc(Nc4nc5ccccc5[nH]4)c4ccccc34)n2)C1 (centres undefined) | 29 nM | 310 nM | 5.5 nM | – |
| Cc1cc(Nc2nc3ccccc3o2)c2ccccc2c1Oc1ncccc1-c1ccnc(N[C@H]2CC[C@H](N)CC2)n1 | 14 nM | 51 nM | 7 nM | – |
| Cc1ccc2c(NS(=O)(=O)c3ccccc3Cl)cccc2c1Oc1ncccc1-c1ccnc(N[C@H]2CCCNC2)n1 | 13 nM | 99 nM | 2500 nM | – |
| c1cnc(Oc2ccc(Nc3nc4ccccc4[nH]3)c3ccccc23)c(-c2ccnc(N[C@H]3CCCNC3)n2)c1 | 9.7 nM | 31 nM | 31 nM | – |
| Cc1ccc2c(NS(=O)(=O)c3ccccc3Cl)cccc2c1Oc1ncccc1-c1ccnc(N[C@H]2CC[C@H](N)CC2)n1 | 22 nM | 120 nM | 540 nM | – |
| Cc1cc(Nc2nc3ccccc3[nH]2)c2ccccc2c1Oc1ncccc1-c1ccnc(N[C@H]2CCCNC2)n1 | 5.1 nM | 13 nM | 20 nM | – |
| Cc1cc(NS(=O)(=O)c2ccccc2C#N)c2ccccc2c1Oc1ncccc1-c1ccnc(N[C@H]2CC[C@H](N)CC2)n1 | 12 nM | 62 nM | 400 nM | – |
| Cc1cc(NS(=O)(=O)c2ccccc2Cl)c2ccccc2c1Oc1ncccc1-c1ccnc(N[C@H]2CC[C@H](N)CC2)n1 | 14 nM | 42 nM | 1600 nM | – |
| Cc1cc(Nc2nc3ccccc3[nH]2)c2ccccc2c1Oc1ncccc1-c1ccnc(N[C@H]2CC[C@H](N)CC2)n1 | 6.4 nM | 33 nM | 1.9 nM | – |
| CN(C)CCNc1nccc(-c2cccnc2Oc2ccc(Nc3nc4ccccc4[nH]3)c3ccccc23)n1 | 71 nM | 270 nM | 350 nM | 16000 nM |
| Cc1cc(Nc2nc3ccccc3[nH]2)c2ccccc2c1Oc1ncccc1-c1ccnc(NCCN(C)C)n1 | 14 nM | 200 nM | 710 nM | > 50000 nM |
| c1cnc(Oc2ccc(Nc3nc4ccccc4[nH]3)c3ccccc23)c(-c2ccnc(N[C@@H]3CCCNC3)n2)c1 | 51 nM | 570 nM | 14 nM | – |
